Seven compounds from ChEMBL document CHEMBL1128437, “Derivatives of 17-phenyl-18,19,20-trinorprostaglandin F2 alpha isopropyl ester: potential antiglaucoma agents” (J Med Chem, 1995) can be followed below.

Experiment [1] is filed under the species Felis catus. Briefly: Concentration giving half-maximal contraction of the cat iris sphincter muscle was determined in vitro. The class given is functional. The following applies: Felis catus, Sphincter muscle. A digest of the protocol:
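Compounds were tested as hydrolysed free acids on isolated cat iris sphincter in organ baths. Bath solution was bicarbonate physiological saline with glucose plus indomethacin 2.8 × 10⁻⁶ M, atropine 10⁻⁷ M and propranolol 10⁻⁶ M. Resting tension was 150 mg, with at least 30 min equilibration. Cumulative dosing was at 5–10 min intervals. Isometric contraction was normalised to each tissue's maximum, averaged over four preparations, and fitted with a Hill equation for EC50.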

For experiment [2], the species on record is Felis catus. Briefly: The maximal difference in Intraocular Pressure (IOP) between treated and control eyes. The effect was tested in cats at a dose of 1.0 (ug/eye). The class given is functional. In short, it runs like this: (§1)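 Domestic female cats, 2–3 kg, trained for IOP measurement. One eye received a topical drop (20 µL) of drug in 0.9% NaCl with 0.5% polysorbate 80; the other eye received vehicle. IOP was read by pneumatonometer under oxibuprocain local anaesthesia before dosing and at 1, 3, 6 and 23 h. The maximal treated-minus-control difference was taken. Area between curves is the treated-eye AUC minus control-eye AUC, per animal.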

The species named for experiment [3] is Felis catus. Briefly: The mean ocular irritation in the treated eyes. An arbitrary scale of from 0 to 3 was used, 0 indicates absence of irritation and 3 complete closure of the lids. The effect was tested in cats at a dose of 10.0 (ug/eye). The class given is functional. A digest of the protocol:
(§2)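 Ocular irritation was scored in the treated eye of trained female cats, 2–3 kg. Drug was given as one topical 20 µL drop in 0.9% NaCl with 0.5% polysorbate 80. The contralateral eye got vehicle only.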

For experiment [4], the species on record is Felis catus. Briefly: The mean area between curves for pupil diameter between treated and control eyes. The effect was tested in cats at a dose of 10.0 (ug/eye). In kind it is functional. In short, it runs like this:
(§3)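 Trained female cats, 2–3 kg, were dosed unilaterally with one 20 µL topical drop of drug in 0.9% NaCl/0.5% polysorbate 80, with vehicle in the contralateral eye. Horizontal pupil diameter was measured with a millimetre ruler under constant 10 lux illumination before dosing and at 1, 3, 6 and 23 h. Reported as maximal treated–control difference or as area between curves, per animal.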

For experiment [5], the species on record is Felis catus. Nature of the experiment: The mean area between curves for Intraocular Pressure (IOP) measured in treated and control eyes. The effect was tested in cats at a dose of 1.0 (ug/eye). The class given is functional. In short, it runs like this:
as §1

The species named for experiment [6] is Oryctolagus cuniculus. Briefly: The maximal difference in conjunctival hyperemia between treated and control eyes. The effect was tested in rabbit at a dose of 0.5 (ug/eye).
The species named for experiment [7] is Felis catus. Briefly: The maximal difference in […] pupil diameter between treated and control eyes. The effect was tested in cats at a dose of 1.0 (ug/eye). The class given is functional. In short, it runs like this:
as §3

The species entered for experiment [8] is Felis catus. Nature of the experiment: The maximal difference in Intraocular Pressure (IOP) between treated and control eyes. The effect was tested in cats at a dose of 10.0 (ug/eye). In kind it is functional. A digest of the protocol:
as §1

The species named for experiment [9] is Oryctolagus cuniculus. Briefly: The mean area between curves for conjunctival hyperemia between treated and control eyes. The effect was tested in rabbit at a dose of 0.5 (ug/eye).
The species entered for experiment [10] is Oryctolagus cuniculus. Briefly: The mean area between curves for conjunctival hyperemia between treated and control eyes. The effect was tested in rabbit at a dose of 0.1 (ug/eye).
The species entered for experiment [11] is Felis catus. Briefly: The mean ocular irritation in the treated eyes. An arbitrary scale of from 0 to 3 was used, 0 indicates absence of irritation and 3 complete closure of the lids. The effect was tested in cats at a dose of 1.0 (ug/eye). In kind it is functional. A digest of the protocol: as §2
For experiment [12], the species on record is Felis catus. Briefly: The mean area between curves for pupil diameter between treated and control eyes. The effect was tested in cats at a dose of 1.0 (ug/eye). The class given is functional. In short, it runs like this: as §3
The species named for experiment [13] is Oryctolagus cuniculus. Briefly: The maximal difference in conjunctival hyperemia between treated and control eyes. The effect was tested in rabbit at a dose of 0.1 (ug/eye).
The species entered for experiment [14] is Felis catus. Briefly: The mean area between curves for Intraocular Pressure (IOP) measured in treated and control eyes. The effect was tested in cats at a dose of 10.0 (ug/eye). The class given is functional. In short, it runs like this: as §1
The species entered for experiment [15] is Felis catus. Briefly: The maximal difference in […] pupil diameter between treated and control eyes. The effect was tested in cats at a dose of 10.0 (ug/eye). In kind it is functional. In short, it runs like this: as §3
For experiment [16], the species on record is Felis catus. Nature of the experiment: The mean area between curves for Intraocular Pressure (IOP) measured in treated and control eyes. The effect was tested in cats at a dose of 3.0 (ug/eye). The class given is functional. A digest of the protocol:
as §1

Experiment [17] is filed under the species Felis catus. Nature of the experiment: The maximal difference in Intraocular Pressure (IOP) between treated and control eyes. The effect was tested in cats at a dose of 3.0 (ug/eye). In kind it is functional. A digest of the protocol:
as §1

The species named for experiment [18] is Felis catus. Nature of the experiment: The mean ocular irritation in the treated eyes. An arbitrary scale of from 0 to 3 was used, 0 indicates absence of irritation and 3 complete closure of the lids. The effect was tested in cats at a dose of 3.0 (ug/eye). In kind it is functional. In short, it runs like this: as §2
Experiment [19] deals with Monkey. Nature of the experiment: The mean area between curves for Intraocular Pressure (IOP) measured in treated and control eyes. The effect was tested in monkey at a dose of 3.0 (ug/eye). In kind it is functional, Cercopithecidae. In short, it runs like this:
(§4)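 Cynomolgus monkeys trained for IOP measurement were sedated with ketamine (2–3 mg/kg) for transport and seated in restraint chairs under oxibuprocain local anaesthesia. One eye received a 10 µL drop of drug in 0.9% NaCl/0.5% polysorbate 80; the fellow eye received vehicle. IOP was read by pneumatonometer calibrated for monkey eyes before dosing and at 1, 2, 4 and 6 h. Matched-pair t test, n = 6.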

For experiment [20], the system named is Monkey. Nature of the experiment: The maximal difference in Intraocular Pressure (IOP) measured in treated and control eyes. The effect was tested in monkey at a dose of 3.0 (ug/eye). The class given is functional, Cercopithecidae. A digest of the protocol: as §4
For experiment [21], the species on record is Felis catus. Nature of the experiment: The mean area between curves for pupil diameter between treated and control eyes. The effect was tested in cats at a dose of 3.0 (ug/eye). In kind it is functional. A digest of the protocol:
as §3

For experiment [22], the species on record is Felis catus. Briefly: The maximal difference in […] pupil diameter between treated and control eyes. The effect was tested in cats at a dose of 3.0 (ug/eye). In kind it is functional. In short, it runs like this:
as §3

Turning to `O=C(O)CCC/C=C\C[C@@H]1[C@@H](/C=C/[C@@H](O)CCc2ccc(Br)cc2)[C@H](O)C[C@@H]1O`, in experiment [1], a half-maximal response (EC50) required 35 nM.

Take `CCCCC[C@H](O)/C=C/[C@@H]1[C@@H](C/C=C\CCCC(=O)O)[C@@H](O)C[C@H]1O` [DINOPROST]: in [1], the EC50 (as a rule, the concentration at which the effect is half-maximal) is 6.7 nM.

Regarding `CC(C)OC(=O)CCC/C=C\C[C@@H]1[C@@H](/C=C/[C@@H](O)CCc2ccc(Br)cc2)[C@H](O)C[C@@H]1O`, the Imax is reported as 0.3 mmHg in experiment [2] and less than -3 mmHg in [8]. Besides, the values for the Irritation in experiment [3] and in [11] were 0.3 arbitrary units and 0 arbitrary units, respectively. In addition, the values for the P ABC in experiment [4] and in experiment [12] were -80 and -18.1, respectively. The results for the “I ABC” value in experiment [5] and in experiment [14] were 3.4 and less than -25, respectively. Besides, the Hmax in experiment [6] is given as less than 0.5; in experiment [13] it was less than 1.1. In addition, the Pmax in [7] was less than -1.5 mm; in experiment [15] it was less than -6 mm. The entries for the “H ABC” value in [9] and in experiment [10] were 1.2 and less than 2.2, respectively.

On to `Cc1cccc(CCC(O)/C=C/[C@@H]2[C@@H](C/C=C\CCCC(=O)O)[C@@H](O)C[C@H]2O)c1` (stereo not given in full), for which the EC50 in [1] is 4.3 nM.

Consider `CC(C)OC(=O)CCC/C=C\C[C@@H]1[C@@H](/C=C/[C@@H](O)CCc2cccc(Br)c2)[C@H](O)C[C@@H]1O`, for which the Imax was -1 mmHg in [2], -2.7 mmHg in [17], -2 mmHg in [20] and less than -3.3 mmHg in experiment [8]. In addition, the figures for the Irritation in experiment [3], in [18] and in experiment [11] were 0.2 arbitrary units, 0.3 arbitrary units and 0.2 arbitrary units, respectively. Besides, the “I ABC” value in experiment [16] was -42.5; in [19], -6.5; in [5], -12.9; in experiment [14] it was less than -49. Besides, the “P ABC” value in [4] is less than -138; in experiment [12], less than -99; in [21], less than -125. Further, the Hmax in [6] is less than 1.5. Further, the Pmax in [7] was less than 6.3 mm; in experiment [15], less than -6.7 mm; in [22], less than -6.8 mm. Besides, the “H ABC” value in [9] was 4.8.

For the compound `CC(C)OC(=O)CCC/C=C\C[C@@H]1[C@@H](/C=C/[C@H](O)CCc2ccc(-c3ccccc3)cc2)[C@H](O)C[C@@H]1O`, the Imax in experiment [2] is given as less than -1 mmHg; in [8], -0.3 mmHg. Also, the “P ABC” value in experiment [4] is listed as -3.8; in [12], 1.8. Besides, the “I ABC” value is listed as -8.3 in experiment [5] and -2 in experiment [14]. This compound also yielded an Hmax in experiment [6] of less than 0.5. Moreover, the values for the Pmax in [7] and in [15] were 0.5 mm and less than -0.8 mm, respectively. The “H ABC” value in [9] turned out to be 0.7.

For `CC(C)OC(=O)CCC/C=C\C[C@@H]1[C@@H](/C=C/[C@H](O)CCc2ccc(Br)cc2)[C@H](O)C[C@@H]1O`, the Imax in experiment [2] is listed as -1 mmHg; in experiment [17], less than -2 mmHg; in [8] it was less than -2 mmHg. For the same compound, the values for the Irritation in experiment [3], in [18] and in experiment [11] were 0 arbitrary units, 0.2 arbitrary units and 0.5 arbitrary units, respectively. Further, the “I ABC” value in experiment [16] is on record as less than -17; in [5], -14; in experiment [14], -10. For the same compound, the P ABC in experiment [4] was -23; in experiment [12], -27; in experiment [21] it was -2.2. Besides, the Hmax in [6] is less than 0.7; in [13] it was 0.2. For the same compound, the Pmax in experiment [7] was less than -2.2 mm; in experiment [15], less than -2.3 mm; in experiment [22], -0.7 mm. Further, the “H ABC” value in [9] is on record as 0.6; in experiment [10], 0.3.
